Converted amounts (≈) assume the structure as drawn.
Key:
DNA gyrase = DNA gyrase (Escherichia coli, UniProt P0AES4+P0AES6); assay: Inhibition against DNA gyrase; format: protein-complex assay
Streptococcus pneumoniae = assay: Minimum inhibitory concentration was evaluated in vitro against Streptococcus pneumoniae SV-1; format: functional
In short: (§1)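 Standard microtitration broth assay against a panel of 10 Gram-positive and Gram-negative organisms. MIC read in µg/mL and averaged over multiple experiments.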

Staphylococcus aureus [1] = assay: Minimum inhibitory concentration was evaluated in vitro against Staphylococcus aureus UC 76; format: functional; in short: as §1
Enterobacter cloacae = assay: Minimum inhibitory concentration in vitro against Enterobacter cloacae MA 2646; format: functional
Klebsiella pneumoniae = assay: Minimum inhibitory concentration was evaluated in vitro against Klebsiella pneumoniae MGH2; format: functional; in short: as §1
Streptococcus pyogenes [2] = assay: Antibacterial activity measured as mouse protection against Streptococcus pyogenes C 203 after subcutaneous administration; format: functional; conditions: for ED50: Streptococcus pyogenes, C 203, sc, read-out: PD50
Streptococcus pyogenes [3] = assay: Minimum inhibitory concentration was evaluated in vitro against Streptococcus pyogenes C 203; format: functional; in short: as §1
Escherichia coli [4] = assay: Antibacterial activity in vitro against Escherichia coli Vogel; format: functional; in short: as §1
Pseudomonas aeruginosa = assay: Minimum inhibitory concentration was evaluated in vitro against Pseudomonas aeruginosa UI-18; format: functional; in short: as §1
Enterococcus faecalis = assay: Minimum inhibitory concentration was evaluated in vitro against Enterococcus faecalis MGH-2; format: functional; in short: as §1
Streptococcus pyogenes [5] = assay: Compounds were evaluated in vivo for antibacterial activity for mouse protection against Streptococcus pyogenes C 203 after oral administration; format: functional; conditions: for ED50: Streptococcus pyogenes, C 203, po, read-out: PD50
Staphylococcus aureus [6] = assay: Minimum inhibitory concentration was evaluated in vitro against Staphylococcus aureus H 228; format: functional; in short: as §1
Providencia rettgeri = assay: Minimum inhibitory concentration was evaluated in vitro against Providencia rettgeri M1771; format: functional; in short: as §1
Escherichia coli [7] = assay: Antibacterial activity against Escherichia coli Vogel after subcutaneous administration in mouse; format: functional; conditions: Escherichia coli, sc; read-out: PD50
Escherichia coli [8] = assay: Antibacterial activity against Escherichia coli Vogel after oral administration in mouse; format: functional; conditions: Escherichia coli, po; read-out: PD50
[9] = Clonogenic cytotoxicity against hamster V-79 cells; format: functional, Cricetulus griseus, V79
In short: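 Chinese hamster V-79 cells grown overnight, then drug-treated for 3 h at 37 °C. Medium is replaced with fresh medium and cells are incubated 5 days to allow colony formation. IC50 (µg/mL) is the concentration inhibiting colony formation by 50% relative to control.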

Mus musculus = organism: Mus musculus; assay: Compounds were evaluated for phototoxicity no-effect dose in mouse; format: functional
In short: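 Depilated female CD-1 mice, five per dose plus controls. Animals are dosed orally and then exposed daily to UV-A (320–400 nm) for 3 h, for up to 4 days or until a definite positive response. Redness or erythema relative to controls, read 24 h after irradiation, counts as positive. Reported as the highest dose with no effect (mg/kg).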

[10] = Streptococcus pneumoniae, read-out: MIC
[11] = Staphylococcus aureus, read-out: MIC
[12] = Enterobacter cloacae, read-out: MIC
[13] = Klebsiella pneumoniae, read-out: MIC
[14] = Streptococcus pyogenes, read-out: MIC
[15] = Escherichia coli, read-out: MIC
[16] = Pseudomonas aeruginosa, read-out: MIC
[17] = Enterococcus faecalis, read-out: MIC
[18] = Providencia rettgeri, read-out: MIC

| Compound | ED50 (Escherichia coli [7]) [mg/kg] | ED50 (Escherichia coli [8]) [mg/kg] | MIC (Streptococcus pneumoniae; [10]) [µg/mL] | MIC (Staphylococcus aureus [1]; [11]) [µg/mL] | MIC (Enterobacter cloacae; [12]) [µg/mL] | Cytotoxicity [9] [µg/mL] | MIC (Klebsiella pneumoniae; [13]) [µg/mL] | ED50 (Streptococcus pyogenes [2]) [mg/kg] | MIC (Streptococcus pyogenes [3]; [14]) [µg/mL] | Dose (Mus musculus) [mg/kg] | MIC (Escherichia coli [4]; [15]) [µg/mL] | MIC (Pseudomonas aeruginosa; [16]) [µg/mL] | MIC (Enterococcus faecalis; [17]) [µg/mL] | ED50 (Streptococcus pyogenes [5]) [mg/kg] | MIC (Staphylococcus aureus [6]; [11]) [µg/mL] | MIC (Providencia rettgeri; [18]) [µg/mL] | other results |
| --- | --- | --- | --- | --- | --- | --- | --- | --- | --- | --- | --- | --- | --- | --- | --- | --- | --- |
| C[C@@H](N)[C@H]1CCN(c2cc3c(cc2F)c(=O)c(C(=O)O)cn3C2CC2)C1 |  |  |  |  |  |  |  |  |  |  |  |  |  |  |  |  | IC50 (DNA gyrase): 20.9 µM; MIC (Streptococcus pneumoniae): 0.1 µg/mL (≈ 0.278 µM); MIC (Staphylococcus aureus [1]): 0.05 µg/mL (≈ 0.139 µM); MIC (Enterobacter cloacae): 0.2 µg/mL (≈ 0.556 µM); MIC (Klebsiella pneumoniae): 0.4 µg/mL (≈ 1.11 µM); PD50 (Streptococcus pyogenes [2]): 3 mg/kg; MIC (Streptococcus pyogenes [3]): 0.1 µg/mL (≈ 0.278 µM); MIC (Escherichia coli [4]): 0.2 µg/mL (≈ 0.556 µM); MIC (Pseudomonas aeruginosa): 1.6 µg/mL (≈ 4.45 µM); MIC (Enterococcus faecalis): 0.2 µg/mL (≈ 0.556 µM); PD50 (Streptococcus pyogenes [5]): >100 mg/kg; MIC (Staphylococcus aureus [6]): 0.4 µg/mL (≈ 1.11 µM); MIC (Providencia rettgeri): 0.8 µg/mL (≈ 2.23 µM) |
| CCn1cc(C(=O)O)c(=O)c2cc(F)c(N3CC[C@H]([C@@H](C)N)C3)c(F)c21 (mixture of isomers) | 1 | 3 | 0.003 | 0.006 | 0.05 | 9.8 | 0.1 | 0.4 | 0.003 | <10 | 0.05 | 0.8 | 0.013 | 1 | 0.025 | 0.2 |  |
| COc1c(N2CC[C@H]([C@@H](C)N)C2)c(F)cc2c(=O)c(C(=O)O)cn(C3CC3)c12 (racemic) | 1 | 4 | 0.003 (≈ 0.0077 µM) | 0.003 (≈ 0.0077 µM) | 0.05 (≈ 0.128 µM) | <7.8 | 0.05 (≈ 0.128 µM) | 0.3 | 0.003 (≈ 0.0077 µM) | >100 | 0.025 (≈ 0.0642 µM) | 0.4 (≈ 1.03 µM) | 0.006 (≈ 0.0154 µM) | 1 | 0.006 (≈ 0.0154 µM) | 0.05 (≈ 0.128 µM) |  |
| Nc1c(F)c(N2CCC(N)C2)c(F)c2c1c(=O)c(C(=O)O)cn2C1CC1 (stereo unspecified) | 0.3 | 1 | 0.006 (≈ 0.0165 µM) | 0.006 (≈ 0.0165 µM) | 0.013 (≈ 0.0357 µM) | 15 | 0.006 (≈ 0.0165 µM) | 8 | 0.025 (≈ 0.0686 µM) | 55 | 0.006 (≈ 0.0165 µM) | 0.05 (≈ 0.137 µM) | 0.025 (≈ 0.0686 µM) | 28 | 0.013 (≈ 0.0357 µM) | 0.025 (≈ 0.0686 µM) |  |
